≈ marks a conversion by molar mass, not a printed value.
Tested on: Plasmodium falciparum
Assay: Minimum inhibitory concentration against Plasmodium falciparum NF-54 after 40 hrs
Assay type: functional
In short: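 Rieckmann-type microassay. NF-54 is kept in RPMI-1640 with 25 mM Hepes, 1% D-glucose, 0.23% NaHCO3 and 10% heat-inactivated human serum, then synchronized to ring stage with 5% D-sorbitol. Ring-stage parasites at about 1% parasitemia and 3% hematocrit are exposed in duplicate to […] for 36–40 h at 37 °C in a candle jar. Maturation is read on Giemsa smears. MIC is the concentration that completely blocks schizont maturation.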

Work on `COc1ccccc1CN1CCN(c2nc(N3CCN(Cc4ccccc4OC)CC3)nc(-n3nc(-c4ccc(OC)c(OC)c4)cc3SC)n2)CC1` yielded an MIC of 50 µg/mL (≈ 67.8 µM).
Work on `COc1ccc(-c2cc(SC)n(-c3nc(N4CCc5ccccc5C4)nc(N4CCc5ccccc5C4)n3)n2)cc1OC` yielded an MIC of 50 µg/mL (≈ 84.5 µM).
In the case of `COc1ccc(-c2cc(SC)n(-c3nc(N4CCN(c5ccccc5)CC4)nc(N4CCN(c5ccccc5)CC4)n3)n2)cc1OC`, the MIC is reported as 10 µg/mL (≈ 15.4 µM).
`COc1ccc(-c2cc(SC)n(-c3nc(Nc4ccccc4C)nc(Nc4ccccc4C)n3)n2)cc1OC` was tested, and the MIC was 10 µg/mL (≈ 18.5 µM).
In the case of `COc1ccc(-c2cc(SC)n(-c3nc(N4CCOCC4)nc(N4CCOCC4)n3)n2)cc1OC`, the MIC is reported as 10 µg/mL (≈ 20 µM).
Work on `CC1(C)N=C(N)N=C(N)N1c1ccc(Cl)cc1` [CYCLOGUANIL] yielded an MIC of 64 µg/mL (≈ 254 µM).
Compound `COc1cc(-c2cc(SC)n(-c3nc(N4CCN(c5ccccc5)CC4)nc(N4CCN(c5ccccc5)CC4)n3)n2)cc(OC)c1OC` has an MIC of 50 µg/mL (≈ 73.5 µM).
`COc1cc(-c2cc(SC)n(-c3nc(N4CCc5ccccc5C4)nc(N4CCc5ccccc5C4)n3)n2)cc(OC)c1OC` showed an MIC greater than 50 µg/mL.
`COc1ccc(-c2cc(SC)n(-c3nc(NC4CCCCC4)nc(NC4CCCCC4)n3)n2)cc1OC` showed an MIC of 50 µg/mL (≈ 95.5 µM).
Work on `COc1ccc(-c2cc(SC)n(-c3nc(NCCCN4CCOCC4)nc(NCCCN4CCOCC4)n3)n2)cc1OC` yielded an MIC of 10 µg/mL (≈ 16.3 µM).
In the case of `COc1cc(-c2cc(SC)n(-c3nc(Nc4ccccc4C)nc(Nc4ccccc4C)n3)n2)cc(OC)c1OC`, the MIC is reported as 1 µg/mL (≈ 1.76 µM).
`COc1cc(-c2cc(SC)n(-c3nc(NCc4ccccc4)nc(NCc4ccccc4)n3)n2)cc(OC)c1OC` was tested, and the MIC was 2 µg/mL (≈ 3.51 µM).
`COc1ccc(-c2cc(SC)n(-c3nc(NCCN4CCOCC4)nc(NCCN4CCOCC4)n3)n2)cc1OC` was tested, and the MIC was 2 µg/mL (≈ 3.41 µM).
Compound `COc1cc(-c2cc(SC)n(-c3nc(NC4CCCCC4)nc(NC4CCCCC4)n3)n2)cc(OC)c1OC` has an MIC of 2 µg/mL (≈ 3.61 µM).
With `COc1ccc(-c2cc(SC)n(-c3nc(N4CCCCC4)nc(N4CCCCC4)n3)n2)cc1OC` the MIC was 10 µg/mL (≈ 20.2 µM).
`COc1cc(-c2cc(SC)n(-c3nc(N4CCOCC4)nc(N4CCOCC4)n3)n2)cc(OC)c1OC` gave an MIC greater than 50 µg/mL.
Compound `COc1cc(-c2cc(SC)n(-c3nc(NCCN4CCOCC4)nc(NCCN4CCOCC4)n3)n2)cc(OC)c1OC` has an MIC of 1 µg/mL (≈ 1.62 µM).
For `COc1ccccc1CN1CCN(c2nc(N3CCN(Cc4ccccc4OC)CC3)nc(-n3nc(-c4cc(OC)c(OC)c(OC)c4)cc3SC)n2)CC1`, the MIC was 50 µg/mL (≈ 65.1 µM).
Compound `COc1cc(-c2cc(SC)n(-c3nc(N4CCN(Cc5ccccc5)CC4)nc(N4CCN(Cc5ccccc5)CC4)n3)n2)cc(OC)c1OC` has an MIC of 50 µg/mL (≈ 70.6 µM).
Work on `COc1cc(-c2cc(SC)n(-c3nc(N4CCCCC4)nc(N4CCCCC4)n3)n2)cc(OC)c1OC` yielded an MIC greater than 50 µg/mL.
With `COc1ccc(-c2cc(SC)n(-c3nc(N4CCN(Cc5ccccc5)CC4)nc(N4CCN(Cc5ccccc5)CC4)n3)n2)cc1OC` the MIC was 2 µg/mL (≈ 2.95 µM).
`COc1ccc(-c2cc(SC)n(-c3nc(NCc4ccccc4)nc(NCc4ccccc4)n3)n2)cc1OC` was tested, and the MIC was greater than 50 µg/mL.
`COc1cc(-c2cc(SC)n(-c3nc(NCCCN4CCOCC4)nc(NCCCN4CCOCC4)n3)n2)cc(OC)c1OC` gave an MIC of 10 µg/mL (≈ 15.5 µM).
